Data published in PMC4536915 (Nature chemical biology, 2015).
Several values for one entry are separate records, joined by “and”; a condition that tells them apart may be missing. Identical values can stand only once.

What was measured:
[1] = Plasma protein binding, equilibrium dialysis, mouse; format: in vitro ADME; conditions: 50 μM
P. aeruginosa PAO1 [2] = test: In vitro post-antibiotic effect; format: cell-based, Pseudomonas aeruginosa; conditions: 1 h exposure, 1:1000 dilution
Outline: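 Drug removed by 1:1000 dilution into pre-warmed medium. Regrowth at 37 °C counted immediately and hourly for 8 h (detection limit 1 log10 CFU/mL). Triplicate independent occasions; mechanistic PD model fitted.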

P. aeruginosa PAO1 [3] = test: MIC by broth microdilution, wild-type strain; format: cell-based, Pseudomonas aeruginosa; conditions: 24 h, 37 °C; listed as F
[4] = Plasma protein binding, equilibrium dialysis, human; format: in vitro ADME; conditions: 50 μM
[5] = test system: P. aeruginosa PAO1 MexABCDXY− (N150); test: MIC by broth microdilution, efflux-deficient strain; format: cell-based, Pseudomonas aeruginosa; conditions: 24 h, 37 °C; listed as F
P. aeruginosa cells = test: Killing kinetics; format: cell-based, Pseudomonas aeruginosa; conditions: 37°C; linear regression after 1 hr lag
[6] = test system: P. aeruginosa strain PAO1; test: Neutropenic mouse thigh infection model, single dose time course; format: in vivo, CD-1 mice; conditions: resistance emergence test

For `COc1ccc(-c2ccn(CC[C@](C)(C(=O)NO)S(C)(=O)=O)c(=O)c2)c(F)c1` [Compound 6], the “free fraction (fu)” value [1] was 0.41, the “PAE at 4x MIC” value (P. aeruginosa PAO1 [2]) was 1.26 h and the “PAE at 8x MIC” value (P. aeruginosa PAO1 [2]) was 1.67 h. For the same compound, the “PAE at 16x MIC” value (P. aeruginosa PAO1 [2]) was 1.93 h, the “P.ae MIC PAO1” value (P. aeruginosa PAO1 [3]) was 0.25 μg/ml and 0.61 μM and the “free fraction (fu)” value [4] was 0.28. For the same compound, the “P.ae MIC PAO1 MexABCDXY−” value [5] was 0.0075 μg/ml and 0.018 μM, the maximum killing rate (P. aeruginosa cells) was 2.8 log10 CFU/hr and the “CFU from 24 h timepoints on selective media (4× MIC)” value [6] was “no CFU were obtained”.
